Test results published in ChEMBL document CHEMBL1811768, “Synthesis of N-substituted 3,5-bis(arylidene)-4-piperidones with high antitumor and antioxidant activity” (J Med Chem, 2011).
Calls of active or inactive are those of the source. No cut-off for these calls is given here.

Columns and labels:
[1] = Cytotoxicity against rat H9c2 cells assessed as cell viability at 10 uM after 24 hrs by MTT assay relative to control; type: cell-based; conditions: read-out: Activity
[2] = test system: MCF7; assay: Cytotoxicity against human MCF7 cells assessed as cell viability at 10 uM after 24 hrs by MTT assay relative to control; type: functional; conditions: MCF7, 24 h, read-out: Activity
Summary of the method: (§1)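 MTT viability assay in human A2780 and MCF-7 cancer cells. Cells were exposed to compound at 10 μM for 24 h. Results are given as percent cell viability relative to the respective untreated control.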

[3] = test system: A2780; assay: Cytotoxicity against human A2780 cells assessed as cell viability at 10 uM after 24 hrs by MTT assay relative to control; type: functional; conditions: A2780, 24 h, read-out: Activity; summary of the method: as §1
[4] = test system: A2780; assay: Antitumor activity against human A2780 cells in xenograft model assessed as increase of caspase 3 level in tumor; type: functional, cell-based
[5] = test system: Kidney; assay: Biodistribution in ip dosed rat kidney after 3 hrs; type: ADME, organism-based; conditions: in vivo
[6] = molecular target: Signal transducer and activator of transcription 3 (Homo sapiens) (UniProt P40763); assay: Inhibition of STAT3 phosphorylation at Tyr705 in human A2780 cells; type: cell-based
[7] = test system: A2780; assay: Antitumor activity against human A2780 cells in xenograft model assessed as tumor growth inhibition; type: functional, cell-based
[8] = test system: OV4; assay: Cytotoxicity against human OV4 cells by MTT assay; type: functional, cell-based
[9] = test system: OVCA3; assay: Cytotoxicity against human OVCA3 cells by MTT assay; type: functional, cell-based
[10] = test system: A2780; assay: Induction of Fas/CD95 expression in human A2780 cells; type: functional, cell-based
[11] = molecular target: Signal transducer and activator of transcription 3 (Homo sapiens) (UniProt P40763); assay: Inhibition of STAT3 phosphorylation at Tyr705/Ser727 in human MCF7 cells by Western blot analysis; type: cell-based
[12] = Inhibition of JAK/STAT3 pathway in human A2780 cells assessed as reduction in Bcl-xL level; type: cell-based
[13] = test system: A2780; assay: Induction of cell cycle arrest at G2/M phase in human A2780 cells assessed as modulation of cyclin expression; type: functional, cell-based
[14] = test system: MCF7; assay: Induction of apoptosis in human MCF7 cells assessed as cleavage of PARP by Western blot analysis; type: functional, cell-based
[15] = test system: A2780; assay: Induction of apoptosis in human A2780 cells assessed as caspase 3 activation by Western blot analysis; type: functional, cell-based
[16] = test system: A2780; assay: Induction of apoptosis in human A2780 cells assessed as caspase 8 activation; type: functional, cell-based
[17] = test system: A2780; assay: Induction of cell cycle arrest at G2/M phase in human A2780 cells assessed as modulation of p27 expression; type: functional, cell-based
[18] = test system: Liver; assay: Biodistribution in ip dosed rat liver after 3 hrs; type: ADME, organism-based; conditions: in vivo
[19] = test system: MCF7; assay: Induction of apoptosis in human MCF7 cells assessed as caspase 3 activation by Western blot analysis; type: functional, cell-based
[20] = Inhibition of JAK/STAT3 pathway in human A2780 cells assessed as reduction in VEGF level; type: cell-based
[21] = test system: PA-1; assay: Cytotoxicity against human PA1 cells by MTT assay; type: functional, cell-based
[22] = test system: A2780; assay: Induction of cell cycle arrest at G2/M phase in human A2780 cells assessed as modulation of p53 expression; type: functional, cell-based
[23] = test system: A2780; assay: Antitumor activity against human A2780 cells in xenograft model assessed as increase of PARP level in tumor; type: functional, cell-based
[24] = Inhibition of JAK/STAT3 pathway in human A2780 cells assessed as reduction in survivin level; type: cell-based
[25] = test system: A2780; assay: Antitumor activity against human A2780 cells in xenograft model assessed as reduction of STAT3 phosphorylation at Tyr705/Ser727 level in tumor; type: functional, cell-based
[26] = molecular target: Signal transducer and activator of transcription 3 (Homo sapiens) (UniProt P40763); assay: Inhibition of STAT3 phosphorylation at Tyr705/Ser727 in human A2780 cells by Western blot analysis; type: cell-based
[27] = test system: A2780; assay: Antitumor activity against human A2780 cells in xenograft model assessed as reduction of JAK phosphorylation level in tumor; type: functional, cell-based
[28] = test system: Blood; assay: Biodistribution in ip dosed rat blood after 3 hrs; type: ADME, organism-based; conditions: in vivo
[29] = test system: Rattus norvegicus; assay: Biodistribution in ip dosed rat stomach after 3 hrs; type: ADME, organism-based; conditions: in vivo
[30] = species on record: Homo sapiens; assay: Cytotoxicity against human A2780DDP cells by MTT assay; type: functional, cell-based
[31] = test system: SK-OV-3; assay: Cytotoxicity against human SKOV3 cells by MTT assay; type: functional, cell-based
[32] = molecular target: Tyrosine-protein kinase JAK1 (Homo sapiens) (UniProt P23458); assay: Inhibition of JAK1 phosphorylation in human A2780 cells; type: cell-based
[33] = test system: A2780; assay: Induction of apoptosis in human A2780 cells assessed as caspase 3 activation; type: functional, cell-based
[34] = test system: A2780; assay: Induction of cell cycle arrest at G2/M phase in human A2780 cells assessed as modulation of p21 expression; type: functional, cell-based
[35] = test system: A2780; assay: Induction of apoptosis in human A2780 cells assessed as cleavage of PARP by Western blot analysis; type: functional, cell-based
[36] = Inhibition of JAK/STAT3 pathway in human A2780 cells assessed as reduction in Bcl-2 level; type: cell-based
[37] = test system: A2780; assay: Induction of cell cycle arrest at G2/M phase in human A2780 cells assessed as modulation of CDK2 expression; type: functional, cell-based

Chain of Signal transducer and activator of transcription 3 (Homo sapiens) (P40763 whole entry): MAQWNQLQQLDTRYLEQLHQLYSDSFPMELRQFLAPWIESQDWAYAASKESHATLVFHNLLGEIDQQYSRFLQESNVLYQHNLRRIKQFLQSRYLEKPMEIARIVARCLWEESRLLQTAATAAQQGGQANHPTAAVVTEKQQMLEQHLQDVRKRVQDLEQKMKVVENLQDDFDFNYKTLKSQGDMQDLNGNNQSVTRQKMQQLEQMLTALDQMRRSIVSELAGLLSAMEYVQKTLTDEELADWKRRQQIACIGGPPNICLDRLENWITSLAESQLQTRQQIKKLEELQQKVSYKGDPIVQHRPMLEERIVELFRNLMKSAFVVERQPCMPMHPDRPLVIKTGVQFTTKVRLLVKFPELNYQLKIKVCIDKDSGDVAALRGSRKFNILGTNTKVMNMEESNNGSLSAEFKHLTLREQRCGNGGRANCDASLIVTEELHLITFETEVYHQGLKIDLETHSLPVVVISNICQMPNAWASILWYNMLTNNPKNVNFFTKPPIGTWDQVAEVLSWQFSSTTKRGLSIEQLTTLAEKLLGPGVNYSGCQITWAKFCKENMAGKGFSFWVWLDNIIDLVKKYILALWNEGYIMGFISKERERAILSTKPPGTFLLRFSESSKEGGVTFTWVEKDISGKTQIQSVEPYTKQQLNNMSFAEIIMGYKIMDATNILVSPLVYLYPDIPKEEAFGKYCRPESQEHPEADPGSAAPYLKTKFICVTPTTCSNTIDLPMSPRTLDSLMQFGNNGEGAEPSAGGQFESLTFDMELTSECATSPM
Chain of Tyrosine-protein kinase JAK1 (Homo sapiens) (P23458 whole entry): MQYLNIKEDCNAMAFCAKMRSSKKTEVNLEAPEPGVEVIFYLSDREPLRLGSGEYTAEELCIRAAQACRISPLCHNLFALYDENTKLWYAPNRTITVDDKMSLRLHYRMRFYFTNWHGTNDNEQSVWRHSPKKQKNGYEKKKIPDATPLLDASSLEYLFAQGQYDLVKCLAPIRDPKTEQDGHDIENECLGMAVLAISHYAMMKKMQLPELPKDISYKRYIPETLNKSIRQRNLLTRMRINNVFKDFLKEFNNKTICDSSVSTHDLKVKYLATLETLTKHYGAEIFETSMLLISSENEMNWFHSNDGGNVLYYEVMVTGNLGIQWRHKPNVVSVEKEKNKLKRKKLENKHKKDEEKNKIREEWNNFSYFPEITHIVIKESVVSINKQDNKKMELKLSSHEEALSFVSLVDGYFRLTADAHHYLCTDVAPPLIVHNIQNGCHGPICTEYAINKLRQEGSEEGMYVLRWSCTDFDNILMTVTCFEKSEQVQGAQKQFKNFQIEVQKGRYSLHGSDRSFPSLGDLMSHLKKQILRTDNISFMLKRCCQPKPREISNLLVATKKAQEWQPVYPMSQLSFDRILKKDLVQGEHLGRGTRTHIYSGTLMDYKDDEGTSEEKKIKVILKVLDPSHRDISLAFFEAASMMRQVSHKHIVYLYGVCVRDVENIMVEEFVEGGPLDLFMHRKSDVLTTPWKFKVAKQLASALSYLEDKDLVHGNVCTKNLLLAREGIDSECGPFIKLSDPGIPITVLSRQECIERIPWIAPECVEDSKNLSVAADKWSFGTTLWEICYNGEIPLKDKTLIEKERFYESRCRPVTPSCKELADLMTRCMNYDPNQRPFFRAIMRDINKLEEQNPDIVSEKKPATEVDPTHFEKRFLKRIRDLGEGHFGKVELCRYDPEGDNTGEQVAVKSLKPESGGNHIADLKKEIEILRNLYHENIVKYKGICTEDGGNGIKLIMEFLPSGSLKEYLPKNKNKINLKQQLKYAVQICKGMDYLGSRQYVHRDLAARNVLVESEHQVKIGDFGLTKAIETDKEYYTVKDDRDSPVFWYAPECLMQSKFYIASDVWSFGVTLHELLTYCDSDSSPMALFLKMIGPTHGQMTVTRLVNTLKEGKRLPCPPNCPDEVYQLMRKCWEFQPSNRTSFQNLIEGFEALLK

In the case of `COc1ccc(/C=C2\CNC/C(=C\c3ccc(OC)c(OC)c3OC)C2=O)c(OC)c1OC`, the viability at 24 h, 10 µM [1] is reported as 32.3%, the viability at 10 µM [2] is reported as 56.6% and the viability at 10 µM [3] is reported as 11%.
For `COc1ccc(/C=C2\CN(CC3=CC(C)(C)N([O])C3(C)C)C/C(=C\c3ccc(OC)c(OC)c3OC)C2=O)c(OC)c1OC`, the viability at 24 h, 10 µM [1] was 53.1%, the viability at 10 µM [2] was 28% and the viability at 10 µM [3] was 26.1%.
With `O=C1/C(=C/c2ccc(C(F)(F)F)cc2)CNC/C1=C\c1ccc(C(F)(F)F)cc1` the viability at 24 h, 10 µM [1] was 51.7%, the viability at 10 µM [2] was 20.2% and the viability at 10 µM [3] was 13.1%.
Compound `CC1(C)C=C(NC(=O)N2C/C(=C\c3ccc(F)cc3)C(=O)/C(=C/c3ccc(F)cc3)C2)C(C)(C)N1[O]` has a viability at 24 h, 10 µM [1] of 36.7%, a viability at 10 µM [2] of 12.6% and a viability at 10 µM [3] of 5.9%.
Work on `CC1(C)C=C(CN2C/C(=C\c3ccccc3F)C(=O)/C(=C/c3ccccc3F)C2)C(C)(C)N1[O]` yielded a viability at 24 h, 10 µM [1] of 86.3%, a viability at 10 µM [2] of 53.5% and a viability at 10 µM [3] of 12.5%.
With `CC1(C)C=C(CN2C/C(=C\c3ccc(F)cc3)C(=O)/C(=C/c3ccc(F)cc3)C2)C(C)(C)N1` the viability at 24 h, 10 µM [1] was 78.8%, the viability at 10 µM [2] was 28.3% and the viability at 10 µM [3] was 4.79%.
With `CC1(C)C=C(CN2C/C(=C\c3ccc(F)cc3)C(=O)/C(=C/c3ccc(F)cc3)C2)C(C)(C)N1[O]` the Activity [4] was “Active”, the Drug uptake [5] was “Active” and the inhibition [6] was “Active”. For the same compound, the “growth inhibition (GI)” value [7] was “Dose-dependent effect”, the Activity [8] was “Active” and the Activity [9] was “Active”. The Activity [10] was “Active”, the inhibition [11] was “Active” and the inhibition [12] was “Active”. For the same compound, the Activity [13] was “Active”, the Activity [14] was “Active” and the Activity [15] was “Active”. The Activity [16] was “Active”, the Activity [17] was “Active” and the Drug uptake [18] was “Active”. For the same compound, the viability at 24 h, 10 µM [1] was 88.5%, the Activity [19] was “Active” and the inhibition [20] was “Active”. For the same compound, the viability at 10 µM [2] was 16.6%, the Activity [21] was “Active” and the Activity [22] was “Active”. For the same compound, the Activity [23] was “Active”, the inhibition [24] was “Active” and the Activity [25] was “Active”. For the same compound, the inhibition [26] was “Active”, the Activity [27] was “Active” and the viability at 10 µM [3] was 20.5%. The Drug uptake [28] was “Active”, the Drug uptake [29] was “Active” and the Activity [30] was “Active”. The Activity [31] was “Active”, the inhibition [32] was “Active” and the Activity [33] was “Active”. The Activity [34] was “Active”, the Activity [35] was “Active” and the inhibition [36] was “Active”. The Activity [37] was “Active”.
`O=C1/C(=C/c2ccc(F)cc2)CNC/C1=C\c1ccc(F)cc1` showed a viability at 24 h, 10 µM [1] of 61.4%, a viability at 10 µM [2] of 17.1% and a viability at 10 µM [3] of 12.4%.
`O=C1/C(=C/c2ccccc2F)CNC/C1=C\c1ccccc1F` gave a viability at 24 h, 10 µM [1] of 32.9%, a viability at 10 µM [2] of 34.5% and a viability at 10 µM [3] of 12.8%.
In the case of `CC1=C(CN2C/C(=C\c3ccc(F)cc3)C(=O)/C(=C/c3ccc(F)cc3)C2)C(C)(C)N([O])C1(C)C`, the viability at 24 h, 10 µM [1] is reported as 56.8%, the viability at 10 µM [2] is reported as 42% and the viability at 10 µM [3] is reported as 6.75%.
Work on `CC1(C)c2ccc(CN3C/C(=C\c4ccc(F)cc4)C(=O)/C(=C/c4ccc(F)cc4)C3)cc2C(C)(C)N1[O]` yielded a viability at 24 h, 10 µM [1] of 26.4%, a viability at 10 µM [2] of 46.2% and a viability at 10 µM [3] of 9.5%.
Work on `CC1(C)C=C(C(=O)N2C/C(=C\c3ccc(F)cc3)C(=O)/C(=C/c3ccc(F)cc3)C2)C(C)(C)N1[O]` yielded a viability at 24 h, 10 µM [1] of 33.3%, a viability at 10 µM [2] of 12.4% and a viability at 10 µM [3] of 4.54%.
For `CC1(C)CCC(C)(/C=C/CN2C/C(=C\c3ccc(F)cc3)C(=O)/C(=C/c3ccc(F)cc3)C2)N1[O]` (stereo not given), the viability at 24 h, 10 µM [1] was 51.9%, the viability at 10 µM [2] was 43.1% and the viability at 10 µM [3] was 5.81%.
Work on `CC1(C)CCC(C)(C#CCN2C/C(=C\c3ccc(F)cc3)C(=O)/C(=C/c3ccc(F)cc3)C2)N1[O]` (stereo not given) yielded a viability at 24 h, 10 µM [1] of 50.7%, a viability at 10 µM [2] of 38.3% and a viability at 10 µM [3] of 5.89%.
In the case of `CC1(C)C=C(CN2C/C(=C\c3ccc(C(F)(F)F)cc3)C(=O)/C(=C/c3ccc(C(F)(F)F)cc3)C2)C(C)(C)N1[O]`, the viability at 24 h, 10 µM [1] is reported as 17.1%, the viability at 10 µM [2] is reported as 14.2% and the viability at 10 µM [3] is reported as 5.85%.
Work on `CC1(C)C=C(CN2C/C(=C\c3ccc(F)cc3)C(=O)/C(=C/c3ccc(F)cc3)C2)CC(C)(C)N1[O]` yielded a viability at 24 h, 10 µM [1] of 51.4%, a viability at 10 µM [2] of 20.1% and a viability at 10 µM [3] of 6.86%.
For `CC1(C)c2cnc(CN3C/C(=C\c4ccc(F)cc4)C(=O)/C(=C/c4ccc(F)cc4)C3)cc2C(C)(C)N1[O]`, the viability at 24 h, 10 µM [1] was 46.6%, the viability at 10 µM [2] was 42.7% and the viability at 10 µM [3] was 5.26%.
